Legend:
[1] = Antioxidant activity assessed as superoxide anion scavenging activity by NBT reduction method relative to Vitamin C; format: functional; design: concentration or dose not given beside the values
[2] = Antioxidant activity assessed as superoxide anion scavenging activity by NBT reduction method; format: functional; design: concentration or dose not given beside the values
Summary of the method: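 Superoxide was generated by […]xanthine oxidase. Sample in 100 mM phosphate buffer (pH ~7.0) with xanthine oxidase (1.65 × 10^-2 units/ml) and NBT at 25 °C. The reaction was started by adding xanthine and followed by NBT reduction absorbance. Scavenging % was calculated from the absorbance increase with sample versus without sample (control).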

[3] = Acute toxicity in Albino rat; format: organism-based; details: in vivo
HT-29 [4] = assay: Cytotoxicity against human HT-29 cells at 50 ug/ml after 48 hrs by neutral red assay; format: functional
Summary of the method: (§1)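 HT-29 cells (Korean Cell Line Bank) were kept in DMEM with 10% FBS, penicillin and streptomycin at 37 °C under 5% CO2. Cells in 96-well plates were exposed to compounds for 12–48 h. The medium was replaced with fresh medium for neutral red uptake. Dye was extracted with 50% ethanol containing 50 mM sodium citrate (pH 4.2), and absorbance was read at 510 nm after 20 min.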

HT-29 [5] = assay: Cytotoxicity against human HT-29 cells at 150 ug/ml after 12 hrs by neutral red assay; format: functional; summary of the method: as §1
HT-29 [6] = assay: Cytotoxicity against human HT-29 cells at 50 ug/ml after 24 hrs by neutral red assay; format: functional; summary of the method: as §1
HT-29 [7] = assay: Cytotoxicity against human HT-29 cells at 150 ug/ml after 24 hrs by neutral red assay; format: functional; summary of the method: as §1
HT-29 [8] = assay: Cytotoxicity against human HT-29 cells at 100 ug/ml after 48 hrs by neutral red assay; format: functional; summary of the method: as §1
HT-29 [9] = assay: Cytotoxicity against human HT-29 cells at 100 ug/ml after 12 hrs by neutral red assay; format: functional; summary of the method: as §1
HT-29 [10] = assay: Cytotoxicity against human HT-29 cells at 50 ug/ml after 12 hrs by neutral red assay; format: functional; summary of the method: as §1
HT-29 [11] = assay: Cytotoxicity against human HT-29 cells at 100 ug/ml after 24 hrs by neutral red assay; format: functional; summary of the method: as §1

Compound	Activity [1] [%]	Activity [2] [%]	LD50 [3] [mg/kg]	Activity (HT-29 [4]) [%]	Activity (HT-29 [5]) [%]	Activity (HT-29 [6]) [%]	Activity (HT-29 [7]) [%]	Activity (HT-29 [8]) [%]	Activity (HT-29 [9]) [%]	Activity (HT-29 [10]) [%]	Activity (HT-29 [11]) [%]
O=C1O[C@H]([C@@H](O)CO)C(O)=C1O	1	45	–	–	–	–	–	–	–	–	–
CC1(C)[C@H](O)[C@@H](O)C[C@]2(C)[C@H]3C(=O)C=C4[C@@H]5C[C@@](C)(C(=O)O)CC[C@]5(C)CC[C@@]4(C)[C@]3(C)CC[C@@H]12	–	–	656	–	–	–	–	–	–	–	–
COC(=O)[C@]12CC[C@@H](C)[C@H](C)[C@H]1C1=CC[C@@H]3[C@@]4(C)C[C@@H](N=[N+]=[N-])[C@H](N=[N+]=[N-])C(C)(C)[C@@H]4CC[C@@]3(C)[C@]1(C)CC2	1.54	69.1	825	40	61	35	66	55	44	33	48
COC(=O)[C@@]1(C)CC[C@]2(C)CC[C@]3(C)C(=CC(=O)[C@@H]4[C@@]5(C)C[C@H](O)[C@@H](O)C(C)(C)[C@@H]5CC[C@]43C)[C@@H]2C1	1.45	65.1	793	33	40	21	52	42	39	19	41
COC(=O)[C@@]1(C)CC[C@]2(C)CC[C@]3(C)C(=CC(=O)[C@@H]4[C@@]5(C)C[C@H](N=[N+]=[N-])[C@@H](N=[N+]=[N-])C(C)(C)[C@@H]5CC[C@]43C)[C@@H]2C1	1.51	68.1	898	36	55	31	60	52	42	29	46
C[C@H]1[C@H](C)CC[C@]2(C(=O)O)CC[C@]3(C)C(=CC[C@@H]4[C@@]5(C)C[C@@H](O)[C@H](O)C(C)(C)[C@@H]5CC[C@]43C)[C@H]12 [COROSOLIC ACID]	–	–	816	–	–	–	–	–	–	–	–
COC(=O)[C@@]1(C)CC[C@]2(C)CC[C@]3(C)C(=CC(=O)[C@@H]4[C@@]5(C)C[C@H](N)[C@@H](N)C(C)(C)[C@@H]5CC[C@]43C)[C@@H]2C1	1.56	70.1	893	45	65	43	70	58	48	40	50
COC(=O)[C@]12CC[C@@H](C)[C@H](C)[C@H]1C1=CC[C@@H]3[C@@]4(C)C[C@@H](N)[C@H](N)C(C)(C)[C@@H]4CC[C@@]3(C)[C@]1(C)CC2	1.65	74.2	836	50	70	47	75	62	56	44	60
COC(=O)[C@]12CC[C@@H](C)[C@H](C)[C@H]1C1=CC[C@@H]3[C@@]4(C)C[C@@H](O)[C@H](O)C(C)(C)[C@@H]4CC[C@@]3(C)[C@]1(C)CC2 [COROSOLIC ACID METHYL ESTER]	1.51	68	818	35	53	29	58	50	40	22	44
